# Beta2AR agonist = agonists of human beta-2 adrenergic receptor inducing internalization; P07550; Am2.2-beta2AR cells, FAP receptor internalization, flow cytometry; response, % (no concentration beside the values); 0.43% of 340,000 active; AID 504454;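 active = response above a set limit, near 3 SD of response in nonfluorescent compounds, cut at about 42% in these data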
# Target sequence (P07550 whole entry, looked up): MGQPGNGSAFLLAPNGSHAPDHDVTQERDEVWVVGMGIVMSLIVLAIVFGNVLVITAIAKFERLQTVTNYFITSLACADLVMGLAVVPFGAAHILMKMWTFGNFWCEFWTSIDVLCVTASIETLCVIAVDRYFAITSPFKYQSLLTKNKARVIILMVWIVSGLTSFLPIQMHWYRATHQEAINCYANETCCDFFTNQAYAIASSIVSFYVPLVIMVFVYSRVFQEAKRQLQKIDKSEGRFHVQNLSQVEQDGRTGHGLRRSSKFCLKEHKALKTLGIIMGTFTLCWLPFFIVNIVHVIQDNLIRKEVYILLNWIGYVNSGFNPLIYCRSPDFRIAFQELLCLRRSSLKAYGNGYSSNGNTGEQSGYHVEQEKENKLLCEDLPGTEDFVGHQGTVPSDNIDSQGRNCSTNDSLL
# TAAR1 ag = human TAAR1 agonism; Q96RJ0; CHO RD-HGA16 TAAR1, Fluo-8 calcium fluorescence; vehicle wells 0%, saturating PEA agonist 100%; activation, % at 3 µM; 0.99% of 360,000 active; AID 624467;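 active = activation above the mean activation of all test compounds in the run plus 3 SD, cut at about 38% in these data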
#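 Assay system: CHO-derived RD-HGA16 cells with stable Gα16 and human TAAR1; timing: 17-24 h seeding, 75 min 37 °C dye, 30 min RT; read-out: % activation from peak over basal fluorescence ratio, DMSO-to-PEA scaled; measured by: kinetic Fluo-8 calcium fluorescence; benchmarks: low control DMSO, high control PEA (EC100); doses: 3 µM single concentration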
# MC4R antagonist = human MC4R antagonism in cAMP assay; P32245; MC4R-expressing cells, MTII-stimulated cAMP, LANCE TR-FRET; inhibition, % at 6.5 µM; 0.48% of 360,000 active; AID 540295;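 active = inhibition above its plate's cutoff, the mean of tested wells on that plate plus 3 SD, cut at about 29% in these data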;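 also: 0% = Melanotan II alone and 100% = Melanotan II plus saturating MCL0020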
#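 System: U2OS cells stably expressing human melanocortin 4 receptor (MC4R). Reagent: Melanotan II challenge after compound preincubation. Doses: 6.5 µM. Times: 30-min compound, 1-h challenge, 1-h detection, room temperature. Measured by: TR-FRET with Eu-cAMP and labeled anti-cAMP, 671 nm. Replicates: singlicate.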
# MC4R barr agon = activates human MC4R beta-arrestin recruitment; P32245; U2OS MC4R beta-arrestin complementation, luminescence; percent of melanotan II response, DMSO zero; activation, % at 8.9 µM; 0.98% of 360,000 active;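 active = activation above a per-plate cutoff, the mean activation of sample wells on that plate plus 3 SD, cut at about 8% in these data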
# TAAR1 antag = human TAAR1 antagonism; Q96RJ0; inhibition, % at 3 µM; CHO RD-HGA16 TAAR1, Fluo-8 calcium fluorescence, antagonist; 1.5% of 360,000 active;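 active = inhibition above a per-plate cutoff, the mean inhibition of test compounds on that plate plus 3 SD, cut at about 49% in these data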;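 also: 0% = DMSO plus EC80 beta-PEA response and 100% = DMSO alone without agonist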
#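 Material: RD-HGA16 CHO cells with stable hTAAR1 and Gα16; Dosing: single nominal final test compound concentration of 3 µM; Schedule: seeding 17-24 h prior, 75-min 37 °C, 30-min RT dye loading; Detection: kinetic Fluo-8 calcium fluorescence measurement; Measure: % inhibition from peak post-agonist over basal fluorescence ratio; Benchmarks: vehicle and agonist controls.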
# m5-HT2A agonist = mouse HTR2A agonism via beta-arrestin recruitment; P35363; 0.66% of 360,000 active; activation, % at 7.6 µM; CHO-K1 mHTR2A beta-arrestin complementation, luminescence; percent of 30 µM serotonin response;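 active = activation above a run cutoff, the mean activation of all tested compounds plus 3 SD, cut at about 14% in these data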;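 also: 0% = plate median of compound wells and 100% = 30 µM serotonin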
# OPRM1 ag = activates human mu opioid receptor in HTR2A counterscreen; activation, % at 9.3 µM; AID 624380; 5.3% of 2,300 active; U2OS OPRM1 beta-arrestin PathHunter, luminescence; DMSO 0%, DAMGO 9.3 µM 100%; shares compounds with m5-HT2A agonist;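 active = mean activation above the mean of DMSO-only wells plus 3 SD, cut at about 0.5% in these data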
# m5-HT2A ag conf = confirmation of mouse HTR2A serotonin receptor agonists; shares compounds with m5-HT2A agonist; CHO-K1 PathHunter beta-arrestin recruitment, luminescence; DMSO 0%, 30 µM serotonin 100%; activation, % at 7.6 µM; 19% of 2,300 active; AID 624381;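 active = mean activation across triplicates above the hit threshold derived in the original primary screen, cut at about 15% in these data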
# An asterisk follows results filed as active; . = no result shown. Hits are enriched below; roughly 4.3% of the tested compounds scored in any of these assays.
SMILES,Beta2AR agonist,TAAR1 ag,MC4R antagonist,MC4R barr agon,TAAR1 antag,m5-HT2A agonist,OPRM1 ag,m5-HT2A ag conf
CCC(C)(C)n1nnnc1C(c1ccc(O)c(OC)c1)N1CCN(c2nc3ccccc3s2)CC1 (centres undefined),-3,12,5,-2,7,24*,-1,7
O=C(Nc1ccc(Br)cc1C(=O)O)c1ccc2c(c1)C(=O)N(Cc1ccccc1)C2=O,4,0,3,-3,-2,15*,0,-1
COc1cc2c(cc1OC)C(C)N(C(=O)CCc1c[nH]c3ccccc13)CC2 (centres undefined),0,0,20,0,10,-5,.,.
COc1ccc2nc(NN=Cc3cccc(C)n3)cc(C)c2c1,.,2,.,.,-11,.,.,.
O=C(NCCc1ccncc1)Nc1ccc(Cl)cc1,-1,11,3,-2,-20,2,.,.
C=CCNc1cccc2c1S(=O)(=O)N[C@@H](Cc1ccccc1)CO2,.,-2,.,.,-2,.,.,.
COc1ccccc1Nc1nc(N)nc(CSc2nncn2C)n1,5,6,0,0,-5,15*,0,3
N#Cc1c(-c2ccccc2)[nH]c(=S)[nH]c1=O,-9,3,10,0,-6,22*,-1,-4
CCOc1ccc(S(=O)(=O)Nc2cccc(C(=O)N3CCN(c4ccccc4O)CC3)c2)cc1,-5,11,-2,2,36,8,.,.
CC(=O)N1CCC(N2CCN(c3ccccc3F)CC2)CC1,-3,5,6,-1,6,26*,0,64*
Cc1ccc(OCC(=O)Nc2oc(-c3ccccc3)c(-c3ccccc3)c2C#N)cc1,-5,2,1,-2,5,-6,.,.
O=[N+]([O-])c1ccc2c(c1)Cc1cc(F)ccc1-2,8,-1,-5,-2,2,3,.,.
CCCc1nc2c3ccccc3ccn2c1CC1CCCCC1,.,0,.,.,-35,0,.,.
C#CC1(O)CCC2C3CCC4=C(CCC(=O)C4)C3CCC21C (centres undefined),1,14,-1,-1,48,2,.,.
CCOC(=O)Cc1csc(NC(=O)c2cccc([N+](=O)[O-])c2)n1,4,2,1,-2,-15,-4,.,.
Cc1ccc(NC(=O)CN2C(=O)c3ccccc3S2(=O)=O)c(C)c1,-5,-1,19,-1,-7,18*,0,-2
COc1ccc(S(=O)(=O)NCc2csc(-c3cccnc3)n2)cc1,-5,1,7,0,-11,17*,-1,-4
COC(=O)c1cc(S(=O)(=O)NCC2CCN(C(=O)C(=O)c3cccs3)CC2)cs1,.,3,.,.,-19,.,.,.
Cc1cc(Cl)cc(C)c1OCCNCc1ccccc1,6,16,5,3,-8,21*,0,11
CC(C)Cc1cc(C(=O)Nc2ccc(F)cc2F)no1,18,2,18,2,8,18*,-1,-3
CCOC(=O)C1(C)CCN1C(=O)c1ccc(SC(F)(F)F)cc1 (centres undefined),.,2,9,-2,-3,16*,-1,-6
c1ccc(COCCc2cn(Cc3ccccc3)c3ccccc23)cc1,.,-1,.,.,-22,.,.,.
CC(C)(C)OC(=O)N1CCN(CCNC(=O)c2ccccc2)CC1,-5,1,13,-2,-2,-5,.,.
CN1CCn2cnc(C(=O)Nc3ccc(CNC(=O)OC(C)(C)C)cc3)c2C1=O,.,0,-2,1,21,16*,-1,-3
CCCCCNC(=O)[C@@H]1CSC2c3ccccc3C(=O)N21 (some centres undefined),-3,1,1,1,-30,-2,.,.
SMILES,Beta2AR agonist,TAAR1 ag,MC4R antagonist,MC4R barr agon,TAAR1 antag,m5-HT2A agonist,OPRM1 ag,m5-HT2A ag conf
O=C(NC(=S)NCc1ccccc1)c1cccc([N+](=O)[O-])c1,-19,-2,8,-1,18,-1,.,.
COc1ccc(OCCCC(=O)Nc2ccc(N3CCCCC3)cc2)cc1,-3,0,2,-1,-11,5,.,.
Nc1c(C(=O)Nc2ccc3c(c2)OCCO3)nnn1Cc1ccccc1Cl,4,17,-3,-1,16,18*,0,4
Cc1nc2cc(-c3ccc(Br)cc3)[nH]n2c(=O)c1Cl,-1,2,22,-1,-20,18*,-1,-3
COc1ccc(NC(=O)C2CCN(c3nc(-c4ccc(OC)cc4)no3)CC2)cc1,-10,3,10,4,-4,17*,0,0
C=C(C)c1cccc(C(C)(C)NC(=O)N2CCCCC2CC)c1 (centres undefined),6,1,1,2,5,53*,-1,17*
C[C@@H]1CN([C@H](C)CO)C(=O)c2cc(NS(=O)(=O)c3ccc(F)cc3)ccc2O[C@@H]1CN(C)Cc1ccc(Cl)c(Cl)c1,3,19,1,2,15,21*,0,7
c1ccc(Nc2nc(N3CCNCC3)nc(N3CCOCC3)n2)cc1,10,17,4,2,12,23*,0,12
Cc1cc(C)cc(N(CC(=O)NCc2ccco2)S(=O)(=O)c2ccccc2)c1,-1,1,-3,-2,-5,15*,-1,-1
Cc1ccc(N(Cc2ccccc2)C(=O)c2ccc(C)c(S(=O)(=O)N3CCOCC3)c2)cc1,10,1,12,0,23,15*,0,2
Cn1c(N)c(C(=O)COC(=O)CCC2CCCC2)c(=O)n(C)c1=O,16,10,1,-1,-16,20*,0,-5
COC(=O)C1=C(C)Nc2nnnn2C1c1ccccc1Cl (centres undefined),-8,12,9,0,3,-1,.,.
Cn1nnnc1SCC(=O)N1c2ccccc2Sc2ccccc21,12,4,12,-1,-17,39*,-1,-1
